Measurements as given in ChEMBL document CHEMBL1122647 (J Med Chem, 1984).
Where “and” joins values, the source holds several entries; their conditions need not be identical. Identical values can stand only once.

Legend:
L1210 = assay: Compound was evaluated for its cytotoxicity against the L1210 murine leukemia cell culture; type: functional; details: Mus musculus, read-out: ID50 (the source's name)
Mus musculus [1] = assay: In vivo antitumor activity was evaluated against L1210 leukemia implanted mice by measuring percent increase in life span after intraperitoneal administration of compound at 1 mg/kg; type: functional
Outline: (§1)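 Male B6D2F1J mice, five per group, were implanted ip with 10^5 L1210 cells on day 0. Treatment began on day 1. Drug was given ip in sterile water, twice daily on days 1-4 and 7-10, and as a single double-dose injection on days 5 and 6. Survival was recorded in days (range, and median treated/control), with % ILS derived from it. Body-weight change at 7 days was also recorded.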

Mus musculus [2] = assay: In vivo antitumor activity was evaluated against L1210 leukemia implanted mice by measuring percent increase in life span after intraperitoneal administration of compound at 2 mg/kg; type: functional; outline: as §1
Mus musculus [3] = assay: In vivo antitumor activity was evaluated against L1210 leukemia implanted mice by measuring 7-day weight change after intraperitoneal administration of compound at 2 mg/kg; type: functional
Outline: (§2)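 Groups of five male B6D2F1J mice were inoculated ip with 10^5 L1210 cells on day 0. Starting day 1, drug in sterile water was given ip bid on days 1-4 and 7-10, with a single double-dose injection on days 5 and 6. Percent body-weight change was recorded at day 7, along with survival range, median T/C and ILS.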

Mus musculus [4] = assay: In vivo antitumor activity was evaluated against L1210 leukemia implanted mice by measuring percent increase in life span after intraperitoneal administration of compound at 0.5 mg/kg; type: functional; outline: as §1
Mus musculus [5] = assay: In vivo antitumor activity was evaluated against L1210 leukemia implanted mice by measuring T/C median after intraperitoneal administration of compound at 1 mg/kg; T/C median=16/8; type: functional; outline: as §1
Mus musculus [6] = assay: In vivo antitumor activity was evaluated against L1210 leukemia implanted mice by measuring T/C median after intraperitoneal administration of compound at 2 mg/kg; T/C median=19/8; type: functional; outline: as §1
Mus musculus [7] = assay: In vivo antitumor activity was evaluated against L1210 leukemia implanted mice by measuring number of survival days after intraperitoneal administration of compound at 2 mg/kg; at a range of 16-20; type: functional; outline: as §1
Mus musculus [8] = assay: In vivo antitumor activity was evaluated against L1210 leukemia implanted mice by measuring T/C median after intraperitoneal administration of compound at 0.5 mg/kg; T/C median=15/8; type: functional; outline: as §1
Mus musculus [9] = assay: In vivo antitumor activity was evaluated against L1210 leukemia implanted mice by measuring 7-day weight change after intraperitoneal administration of compound at 0.5 mg/kg; type: functional; outline: as §2
Mus musculus [10] = assay: In vivo antitumor activity was evaluated against L1210 leukemia implanted mice by measuring number of survival days after intraperitoneal administration of compound at 0.5 mg/kg; at a range of 13-16; type: functional; outline: as §1
Mus musculus [11] = assay: In vivo antitumor activity was evaluated against L1210 leukemia implanted mice by measuring 7-day weight change after intraperitoneal administration of compound at 1 mg/kg; type: functional; outline: as §2
Mus musculus [12] = assay: In vivo antitumor activity was evaluated against L1210 leukemia implanted mice by measuring number of survival days after intraperitoneal administration of compound at 1 mg/kg; at a range of 13-17; type: functional; outline: as §1
[13] = target: T1, Dihydrofolate reductase (Mus musculus) (UniProt P00375)
T1 sequence (whole entry): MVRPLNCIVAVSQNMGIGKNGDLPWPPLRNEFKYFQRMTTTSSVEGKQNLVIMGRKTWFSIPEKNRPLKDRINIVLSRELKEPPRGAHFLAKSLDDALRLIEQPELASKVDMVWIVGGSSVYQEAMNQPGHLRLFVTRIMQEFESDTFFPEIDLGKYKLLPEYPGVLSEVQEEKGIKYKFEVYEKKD

Mus musculus [14] = assay: In vivo antitumor activity was evaluated against L1210 leukemia implanted mice by measuring percent increase in life span after intraperitoneal administration of compound at 16 mg/kg; type: functional; outline: as §1
Mus musculus [15] = assay: In vivo antitumor activity was evaluated against L1210 leukemia implanted mice by measuring percent increase in life span after intraperitoneal administration of compound at 32 mg/kg; type: functional; outline: as §1
Mus musculus [16] = assay: In vivo antitumor activity was evaluated against L1210 leukemia implanted mice by measuring number of survival days after intraperitoneal administration of compound at 32 mg/kg; at a range of 12-16; type: functional; outline: as §1
Mus musculus [17] = assay: In vivo antitumor activity was evaluated against L1210 leukemia implanted mice by measuring T/C median after intraperitoneal administration of compound at 16 mg/kg; T/C median=12/9; type: functional; outline: as §1
Mus musculus [18] = assay: In vivo antitumor activity was evaluated against L1210 leukemia implanted mice by measuring number of survival days after intraperitoneal administration of compound at 16 mg/kg; at a range of 11-14; type: functional; outline: as §1
Mus musculus [19] = assay: In vivo antitumor activity was evaluated against L1210 leukemia implanted mice by measuring 7-day weight change after intraperitoneal administration of compound at 32 mg/kg; type: functional; outline: as §2
Mus musculus [20] = assay: In vivo antitumor activity was evaluated against L1210 leukemia implanted mice by measuring 7-day weight change after intraperitoneal administration of compound at 16 mg/kg; type: functional; outline: as §2
Mus musculus [21] = assay: In vivo antitumor activity was evaluated against L1210 leukemia implanted mice by measuring T/C median after intraperitoneal administration of compound at 32 mg/kg; T/C median=13/9; type: functional; outline: as §1
Mus musculus [22] = assay: In vivo antitumor activity was evaluated against L1210 leukemia implanted mice by measuring T/C median after intraperitoneal administration of compound at 32 mg/kg; 22/9; type: functional
Outline: (§3)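 Male B6D2F1J mice, five per group, were inoculated ip with 10^5 L1210 cells on day 0. Treatment began on day 1, given ip in sterile water twice daily on days 1-4 and 7-10, with a single double-dose injection on each of days 5 and 6. Read-outs were percent body weight change over 7 days, survival range in days, treated/control median survival, and percent increase in life span.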

Mus musculus [23] = assay: In vivo antitumor activity was evaluated against L1210 leukemia implanted mice by measuring number of survival days after intraperitoneal administration of compound at 32 mg/kg; range 21-24; type: functional; outline: as §3
Mus musculus [24] = assay: In vivo antitumor activity was evaluated against L1210 leukemia implanted mice by measuring T/C median after intraperitoneal administration of compound at 16 mg/kg; 21/9; type: functional; outline: as §3
Mus musculus [25] = assay: In vivo antitumor activity was evaluated against L1210 leukemia implanted mice by measuring number of survival days after intraperitoneal administration of compound at 16 mg/kg; range 19-21; type: functional; outline: as §3

`Nc1nc(N)c2nc(CNc3ccc(C(=O)NC(CCS(=O)(=O)O)C(=O)O)cc3)cnc2n1` (stereo not drawn) showed an IC50 (L1210) of 31 nM, an Activity (Mus musculus [1]) of 100% and an Activity (Mus musculus [2]) of 138%. For the same molecule, the Activity (Mus musculus [3]) was -8%, the Activity (Mus musculus [4]) was 88% and the Survival days (Mus musculus [5]) was 16. For the same molecule, the Survival days (Mus musculus [6]) was 19, the Survival days (Mus musculus [7]) was 16 and the Survival days (Mus musculus [8]) was 15. The Weight change (Mus musculus [9]) was -1%, the Survival days (Mus musculus [10]) was 13 and the Activity (Mus musculus [11]) was -8%. For the same molecule, the Survival days (Mus musculus [12]) was 13 and the ID50 [13] was 63 nM.

Work on `CN(Cc1cnc2nc(N)nc(N)c2n1)c1ccc(C(=O)NC(CS(=O)(=O)O)C(=O)O)cc1` (stereo not drawn) yielded an IC50 (L1210) of 340 nM, an Activity (Mus musculus [14]) of 33% and an Activity (Mus musculus [15]) of 44%. For the same molecule, the Survival days (Mus musculus [16]) was 12, the Survival days (Mus musculus [17]) was 12 and the Survival days (Mus musculus [18]) was 11. It also gave an Activity (Mus musculus [19]) of -1%, a Weight change (Mus musculus [20]) of 2% and a Survival days (Mus musculus [21]) of 13. It also gave an ID50 [13] of 45 nM.

For `CN(Cc1cnc2nc(N)nc(N)c2n1)c1ccc(C(=O)NC(CCS(=O)(=O)O)C(=O)O)cc1` (stereo not drawn), the IC50 (L1210) was 180 nM, the Activity (Mus musculus [14]; 16 mg/kg) was 155% and 144% and the Survival days (Mus musculus [22]) was 22. For the same molecule, the Survival days (Mus musculus [23]) was 21, the Survival days (Mus musculus [24]) was 21 and the Weight change (Mus musculus [19]) was -12%. For the same molecule, the Survival days (Mus musculus [25]) was 19, the Weight change (Mus musculus [20]) was -9% and the ID50 [13] was 41 nM.
